Shown are actives, neighbours in structure and some others; about 3.4% of the full set was active somewhere.
TAAR1 ag – human TAAR1 agonism; CHO RD-HGA16 TAAR1, Fluo-8 calcium fluorescence; vehicle wells 0%, saturating PEA agonist 100%; 360,000 compounds, 0.99% hits; Q96RJ0; activation, % at 3 µM; AID 624467;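 active = activation above the mean activation of all test compounds in the run plus 3 SD, cut at about 38% in these data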
Target sequence (Q96RJ0 whole entry, looked up): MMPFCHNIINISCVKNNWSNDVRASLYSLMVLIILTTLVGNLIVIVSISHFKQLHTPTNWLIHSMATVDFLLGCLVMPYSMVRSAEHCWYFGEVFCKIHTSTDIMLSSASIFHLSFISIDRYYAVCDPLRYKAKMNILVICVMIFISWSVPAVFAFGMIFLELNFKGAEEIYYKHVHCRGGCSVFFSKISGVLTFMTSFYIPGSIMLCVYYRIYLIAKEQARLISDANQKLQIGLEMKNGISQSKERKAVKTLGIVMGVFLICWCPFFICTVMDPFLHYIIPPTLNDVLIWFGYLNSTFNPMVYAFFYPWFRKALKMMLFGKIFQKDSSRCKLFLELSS
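Test system: RD-HGA16 (CHO) cells co-expressing Gα16 and hTAAR1 | Doses: Single dose, 3 µM | Schedule: 17-24 h seeding, 75 min 37 °C dye, 30 min RT | Evaluation: % activation from peak over basal fluorescence ratio, DMSO-to-PEA scaled | Technique: Kinetic Fluo-8 calcium fluorescence | Benchmarks: Low control DMSO, high control PEA (EC100)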
M1 ag – human M1 muscarinic receptor agonism; activation, % at 3 µM; AID 588814; CHO-K1 hM1, Fluo-8 calcium fluorescence, agonist mode; 0% DMSO, 100% acetylcholine EC100; 360,000 compounds, 0.33% hits; P11229;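 active = activation above the run's mean compound activation plus 3 SD, cut at about 16% in these data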;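 note: peak over basal fluorescence ratio within a 140 s kinetic read after compound addition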
TAAR1 antag – human TAAR1 antagonism; inhibition, % at 3 µM; CHO RD-HGA16 TAAR1, Fluo-8 calcium fluorescence, antagonist; 360,000 compounds, 1.5% hits;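 active = inhibition above a per-plate cutoff, the mean inhibition of test compounds on that plate plus 3 SD, cut at about 49% in these data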
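Test system: CHO RD-HGA16 cells bearing hTAAR1 | Reagent: β-PEA, EC80 | Compound dosing: 3 µM, single point | Schedule: Dye loading 75 min at 37 °C, then 30 min room temperature | Signal: Calcium fluorescence with Fluo-8 | Evaluation: Percent inhibition of PEA-evoked calcium signal, max/basal emission ratio | Control set: DMSO-only wells and EC80 β-PEA-stimulated wells | Repeats: Singlicate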
CHRM1 antagonist – human CHRM1 antagonism; P11229; CHO-K1 hM1, Fluo-8 calcium fluorescence, ACh EC80 antagonist; inhibition, % at 3 µM; 360,000 compounds, 1.3% hits; AID 588852;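 active = percent inhibition above its own plate's cutoff, namely the mean of that plate's compound wells plus 3 SD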;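 note: peak over basal fluorescence ratio during 140 s after agonist addition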
M1 PAM – potentiates human M1 receptor response to acetylcholine | activation, % at 3 µM | P11229 | CHO-K1 hM1, Fluo-8 calcium fluorescence, ACh EC20; 0% = ACh EC20, 100% = maximal ACh | 360,000 compounds, 0.088% hits; in the data active = activation above about 19%, passing the limit was not always enough
TAAR1 nonsel count – nonselective antagonist in TAAR1 antagonist counter-screen; shares compounds with TAAR1 antag; counterscreen cell line, calcium fluorescence, antagonist mode; inhibition, % at 3 µM; 2,400 compounds, 77% hits; AID 651780; in the data active = inhibition above about 22%;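 note: CHO-Ga16 host cells stimulated with ATP at an EC80 level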
TAAR1 antag conf – human TAAR1 antagonism, confirmed. shares compounds with TAAR1 antag. TAAR1-expressing cells, fluorescence antagonist read-out. inhibition, % at 3 µM. 2,400 compounds, 40% hits. AID 651785; in the data active = inhibition above about 49%;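 note: CHO-Ga16 host cells challenged with agonist PEA near its EC80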
Ga16 ag counter – nonselective Ga16 agonist in TAAR1 antagonist counter-screen; activation, % at 3 µM; Ga16-expressing cells, calcium fluorescence, agonist counterscreen; shares compounds with TAAR1 antag; 2,400 compounds, 18% hits; in the data active = activation above about 12%
TAAR1 ag count – counter-screen for human TAAR1 antagonists: TAAR1 agonists; hTAAR1 cell line, fluorescence activation, agonist mode; 2,400 compounds, 2% hits; shares compounds with TAAR1 antag; activation, % at 3 µM; in the data active = activation above about 37%;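 note: CHO cells stably expressing TAAR1 with calcium dye readout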
Numbers stand for hits; i = inactive; nt = no result given.

SMILES	TAAR1 ag	M1 ag	TAAR1 antag	CHRM1 antagonist	M1 PAM	TAAR1 nonsel count	TAAR1 antag conf	Ga16 ag counter	TAAR1 ag count
COc1ccc(O)c(/C=N/Nc2nc(Nc3ccccc3)nc(-n3nc(C)cc3C)n2)c1	i	i	58.8	i	i	37.3	i	i	i
Cc1nc(SCC(=O)c2ccccc2)c(C#N)c(-c2ccco2)c1C(=O)NCc1ccco1	i	i	62.4	i	i	35.0	58.3	i	i
CCOC(=O)C1=CCN(S(=O)(=O)c2ccc(Br)cc2)C1c1ccc(C)cc1 (stereo unspecified)	i	i	i	i	i	nt	nt	nt	nt
O=C(NCc1cccc(F)c1)c1[nH]c(C(F)(F)F)nc1-c1ccccc1	i	i	i	i	i	nt	nt	nt	nt
COc1cc(CN2CC(=O)N(c3ccccc3Cl)C2=S)cc(OC)c1OC	i	i	75.0	34.1	i	49.5	65.5	14.2	i
COc1cc2c(c(OC)c1OC)[C@@]1(c3ccccc3)CCCC[C@H]1[C@@H]2NC(=O)C(F)(F)F	i	nt	i	nt	nt	nt	nt	nt	nt
COc1cc(NC(=O)c2ccnc(N)c2)cc(C(=O)Nc2cccc(C(F)(F)F)c2)c1	i	i	i	i	i	nt	nt	nt	nt
O=C1CC(c2ccc(OCCCCCOc3ccc(C4CC(=O)NC4=O)cc3)cc2)C(=O)N1 (stereo unspecified)	i	i	63.6	i	i	40.1	53.0	14.3	i
O=[N+]([O-])c1ccc(-c2c(-c3ccccc3)ncc3cc(F)ccc23)cc1	i	i	82.0	i	i	i	55.3	i	i
O=C(Cc1ccccc1)Nc1scc(-c2ccccc2)c1C(=O)N1CCOCC1	nt	i	nt	i	i	nt	nt	nt	nt
NC(=O)c1ccc(C(=O)N/N=C/c2cccc(Oc3ccccc3)c2)cc1	i	i	i	i	i	nt	nt	nt	nt
O=C1NC[C@@H](CCCCN2CCN(CCc3ccccc3)C(=O)C2=O)N(CC2CCCCC2)C1=O	i	nt	i	nt	nt	nt	nt	nt	nt
O=C(O)c1ccc2c3c(cccc13)C(=O)N(c1ccccc1)C2=O	i	i	i	i	i	nt	nt	nt	nt
Cc1onc(-c2ccccc2)c1C(=O)NC(=S)NNC(=O)c1ccncc1	i	i	i	i	i	nt	nt	nt	nt
CCOC(=O)C1CCCN(CC(=O)Nc2c(F)c(F)c(F)c(F)c2F)C1 (stereo unspecified)	i	i	i	i	i	nt	nt	nt	nt
COc1cccc(-c2csc(N3CCN(C(=O)Nc4ccc(F)cc4)CC3)n2)c1	i	i	79	i	i	55	64	i	i
CCN1C(=O)C(CC(=O)Nc2ccc(OC)cc2)N(CCc2ccccc2F)C1=S (stereo unspecified)	i	i	74.5	i	i	30.8	i	i	i
CO[C@@H]1CN(C)C(=O)c2cc(NC(=O)NC3CCCCC3)ccc2OC[C@@H](C)N(CCc2ccccc2)C[C@@H]1C	i	nt	i	nt	nt	nt	nt	nt	nt
O=C(NC1CCCCC1)C(c1ccccc1F)n1c(=O)c(-c2cc3ccccc3[nH]2)nc2ccccc21 (stereo unspecified)	i	nt	i	nt	nt	nt	nt	nt	nt
C=CCc1cccc2cc(C(=O)N(C)C)c(=O)oc12	i	i	i	i	i	nt	nt	nt	nt
CCOc1ccc(/C=C/C(O)=C2/C(=O)NC3(C)CC2c2ccccc2O3)cc1OC (stereo unspecified)	i	i	59.9	44.0	i	27.5	49.0	i	i
Cc1ccc([C@H]2C[C@@H](O)[C@H](n3cc(COC(=O)c4ccccc4)nn3)CN2C(=O)c2cccs2)cc1	i	i	i	i	i	nt	nt	nt	nt
COc1ccc(CNC(=O)C[C@H]2C(=O)N(CCc3ccccc3)C[C@@H]2Cc2ccccc2)cc1	i	i	56.2	i	i	i	i	i	i
NC(=O)COc1cccc(/C=N/NC(=O)c2ccc(-n3cccc3)cc2)c1	i	i	84.0	i	i	i	55.2	i	i
Cc1ccc(CCNC(=O)C2CCCN(c3nc4ccccc4o3)C2)cc1 (stereo unspecified)	i	i	49.5	i	i	23.4	i	i	i
SMILES	TAAR1 ag	M1 ag	TAAR1 antag	CHRM1 antagonist	M1 PAM	TAAR1 nonsel count	TAAR1 antag conf	Ga16 ag counter	TAAR1 ag count
O=C(CN1CCCC1)NCC1(c2ccccc2)CCOCC1	i	i	i	i	i	nt	nt	nt	nt
COC(=O)[C@]12CCCCC=C1N(Cc1ccccc1)C(=O)[C@H](CC(=O)N1CCCCC1)C2	i	nt	i	nt	nt	nt	nt	nt	nt
COc1ccc(-c2cc(C(=O)Nc3c(C)n(C)n(-c4ccccc4)c3=O)c3ccccc3n2)c(OC)c1	i	i	53.4	i	i	25.7	i	i	i
COc1ccccc1NS(=O)(=O)c1ccc(C(=O)N2CC(C)OC(C)C2)cc1 (stereo unspecified)	i	i	i	i	i	nt	nt	nt	nt
FC(F)Oc1ccc(-c2csc(=Nc3cccnc3)n2CC2CCCO2)cc1 (stereo unspecified)	i	i	56.8	i	i	36.8	i	i	i
CC(=O)Nc1ccc(S(=O)(=O)NCC(=O)OCC(=O)NCc2ccco2)cc1	i	i	99.7	i	i	i	i	i	i
NS(=O)(=O)c1ccc(CCNC(=O)c2ccc3c(c2)N(Cc2ccccc2)CCS3)cc1	i	i	82.6	36.7	i	38.8	61.8	i	i
O=C(CN1CCN(S(=O)(=O)c2ccc(F)c(F)c2)CC1)Nc1ccccc1C(=O)NC1CC1	i	i	48.9	i	i	21.6	i	i	i
CCOC(=O)c1c(C)[nH]c(C(=O)COC(=O)C2(C)CC2(Cl)Cl)c1C (stereo unspecified)	i	i	70.7	i	i	45.2	73.7	i	i
COc1ccc(N(CC(=O)NCCSc2ccc(C)cc2)S(=O)(=O)c2ccccc2)c(OC)c1	i	i	68	i	i	22	51	i	i
Cc1c(NC(=O)c2cc(-c3ccccc3)nc3ccccc23)c(=O)n(-c2ccccc2)n1C	i	i	59.3	i	i	27.8	50.2	i	i
CCOc1ccc(OCC)c(NC(=O)Nc2ccc3c(c2)N(C)C(=O)CS3)c1	i	i	56.1	i	i	22.1	i	i	i
CCN(CC)S(=O)(=O)c1cc(NC(=O)c2ccc3c(c2)NC(=O)C(C)S3)ccc1C (stereo unspecified)	i	i	73	i	i	41	52	13	i
Cc1noc(C)c1NC(=O)N(C)C[C@@H]1OCc2cn(nn2)CCCC(=O)N([C@@H](C)CO)C[C@H]1C	i	nt	i	nt	nt	nt	nt	nt	nt

Screens: PubChem, The Scripps Research Institute Molecular Screening Center
